# KCNK3 block – human KCNK3 channel inhibition, primary screen; CHO-KCNK3 thallium flux, FluxOR fluorescence; stronger effect = lower value; B-score at 10 µM; 340,000 compounds, 0.84% hits; AID 602410;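 active = B-score under library mean minus 4 SD, starting fluorescence ratio at most library mean plus 5 SD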;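 also: more negative B-score means stronger inhibition of thallium flux through KCNK3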
# KCNK9 block – blocks the human KCNK9 two-pore domain potassium channel; Q9NPC2; HEK293 KCNK9, FluxOR thallium flux fluorescence; stronger effect = lower value; B-score at 10 µM; 310,000 compounds, 1.2% hits; AID 488922;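 active = ratio B-score over 3 SD below the library mean, with starting fluorescence within 5 SD of its mean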;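 also: negative B-score means less thallium flux so channel inhibition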
# KCNQ1 pot – human KCNQ1 channel potentiation or activation; CHO-K1 KCNQ1, thallium flux FluxOR fluorescence; stronger effect = higher value; B-score at 10 µM; 310,000 compounds, 0.35% hits;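 active = fluorescence ratio B-score, a plate-corrected score, at least three library SD, with initial intensity B-score within 5 SD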
#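 Material: CHO-K1 cells stably expressing KCNQ1. Medium: assay buffer for compound exposure, DMSO matched across wells. Reagent: K+/Tl+ depolarizing stimulus. Compound dosing: single-concentration screen. Times: 37 °C overnight plating, 90-min dark dye load, 20-min compound pretreatment. Technique: FluxOR Tl+ flux fluorescence.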
# hERG rescue – compounds protecting human hERG from proarrhythmic drug block | Q12809 | CHO-hERG, FluxOR thallium flux, dofetilide IC70 present | activation (rescue from dofetilide block), less the hit threshold, % at 10 µM | 310,000 compounds, 0.51% hits | AID 1511;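 active = activation above the mean of controls blocked by dofetilide plus 5 SD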;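 also: thallium influx through hERG after potassium depolarization seen as dye fluorescence rise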
# Kir21 inh – Kir2.1 (mouse) channel inhibition; 310,000 compounds, 0.85% hits; HEK293-Kir2.1, FluxOR thallium flux fluorescence; stronger effect = lower value; B-score at 10 µM;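 active = fluorescence ratio B-score at or below minus 3 SD of library scores, with starting-brightness B-score within 2 SD, cut at about -4.2 in these data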;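 also: channel flux triggered by added potassium and thallium sulfate stimulus; B-score of peak minus minimum fluorescence over baseline after thallium stimulus; more negative B-score means stronger Kir2.1 block with less thallium influx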
# Target sequence (P35561 whole entry, looked up): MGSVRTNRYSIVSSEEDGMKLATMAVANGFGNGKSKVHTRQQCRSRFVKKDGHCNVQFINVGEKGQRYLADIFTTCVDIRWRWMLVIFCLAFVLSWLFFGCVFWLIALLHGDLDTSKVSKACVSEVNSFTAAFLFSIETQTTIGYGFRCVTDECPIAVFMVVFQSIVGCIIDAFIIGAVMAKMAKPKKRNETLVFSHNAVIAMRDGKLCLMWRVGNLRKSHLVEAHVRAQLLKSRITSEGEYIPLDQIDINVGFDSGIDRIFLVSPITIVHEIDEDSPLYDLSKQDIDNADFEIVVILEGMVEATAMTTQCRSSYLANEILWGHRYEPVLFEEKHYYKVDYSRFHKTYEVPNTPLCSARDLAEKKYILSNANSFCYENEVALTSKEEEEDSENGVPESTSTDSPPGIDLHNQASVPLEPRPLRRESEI
# KCNQ1 block – human KCNQ1 channel inhibition. 310,000 compounds, 1.3% hits. CHO-K1 KCNQ1, FluxOR thallium flux fluorescence; stronger effect = higher value. AID 2642. P51787. B-score at 10 µM;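 active = compounds whose thallium flux B-score, printed positive for inhibition, exceeds three library SD while starting fluorescence stays within three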;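 also: channel opened by potassium depolarization with thallium stimulus after 20 min compound exposure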
# An asterisk follows results filed as active; i = inactive; / = not tested or not shown. In the library only some 3.7% were active in any assay of this set; here they are far more common.
SMILES,KCNK3 block,KCNK9 block,KCNQ1 pot,hERG rescue,Kir21 inh,KCNQ1 block
COc1ccc(S(=O)(=O)Nc2ccc(O)c3ccccc23)cc1,i,i,i,5.1*,-2.2,i
CC(=O)Nc1ccc(S(=O)(=O)NC2CC(=O)N(c3ccc(C)cc3)C2)cc1 (stereo unspecified),i,i,i,-14,0.64,i
CC(NC(=O)COC(=O)/C(=C/c1cccs1)c1cccs1)c1ccccc1 (stereo unspecified),i,-6.8*,i,-9,-0.6,i
O=C(c1ccccc1)N1N=C(c2cccs2)CC1c1ccccc1O (stereo unspecified),i,i,i,-14,-1.9,i
Cc1sc2nc(C3CC3)nc(SCC(=O)N3CCCc4ccccc43)c2c1C,/,i,i,-7,-1.2,i
COc1ccc(CCNCC(O)COc2cccc(Br)c2)cc1OC (stereo unspecified),i,i,i,-7,-1.4,i
O=C(Cn1c(-c2ccccc2Cl)nc2ccccc21)Nc1cccc(Cl)c1,i,-7.5*,i,-8,-0.82,i
COc1ccc(C)cc1Nc1n[n+](-c2ccccc2)c(-c2ccc(OC)c(OC)c2OC)s1,i,i,i,-25,-4.9*,11*
COc1ccc(C(=O)/C=C/C(=O)N(CC(=O)NC2CCCCC2)CC2CCCO2)c(O)c1 (stereo unspecified),i,i,i,-37,-5.3*,i
O=C(CN1c2cccc3cccc(c23)S1(=O)=O)Nc1ccccc1F,i,i,i,-3,0.98,i
Cc1nn(-c2ccccn2)c2c1C(c1ccccc1Cl)C1=C(N2)c2ccccc2C1=O (stereo unspecified),i,-7*,i,-8,-0.36,i
CCCOC(=O)C[N+](C)(C)CCOC1CC2CCC1(C)C2(C)C (stereo unspecified),i,i,i,-11,-0.06,i
CC(OC(=O)c1cc2c(ccc3ccccc32)oc1=O)c1nc2ccccc2s1 (stereo unspecified),i,i,i,-33,0.19,9*
c1ccc(CCNCc2ccco2)nc1,i,/,/,/,/,/
O=C(Oc1ccc(=O)n(-c2ccccc2)n1)c1ccccc1,i,i,i,-7,-7.4*,i
CN(C)c1nc(C#N)nc(N(C)C)n1,i,i,i,10*,-0.16,i
CCOC(=O)c1c(NC(=S)NCCc2ccccc2)sc2c1CC(C(C)C)OC2 (stereo unspecified),i,i,8*,1,1.3,i
COC(=O)N/N=C(\C)c1ccc(-n2ccnc2)cc1,i,i,i,-3,-0.92,i
CCn1c(CNc2ccccc2Cl)nnc1SCC(=O)OC1CCCCC1,i,i,i,-7,-4.5*,i
CN(C)C(CNC(=O)CCNS(=O)(=O)c1ccccc1C(F)(F)F)c1ccccc1 (stereo unspecified),i,/,/,/,/,/
COc1ccc(O[C@@H]2O[C@H](COC(C)=O)[C@@H](OC(C)=O)[C@H](OC(C)=O)[C@H]2NC(C)=O)cc1,i,i,i,-2,-0.01,i
N#C/C(=N\Nc1cccc([N+](=O)[O-])c1)C(=O)c1ccc(Br)cc1,i,i,i,-24,-2.3,8*
CCC(C)C(CO)NCCCn1cnc(C(=O)Nc2ccc(C)c(C)c2)n1 (stereo unspecified),i,/,/,/,/,/
CN(C)CCCN1c2ccccc2Sc2ccc(C(F)(F)F)cc21,i,i,i,-15,-5.1*,i
O=C(Cn1c(CO)nc2ccccc21)Nc1ccccc1Cl,i,i,i,-5,-9.4*,i
Cc1ccc(C(C)NC(=O)c2cccs2)cc1C (stereo unspecified),i,i,i,5.2*,-0.29,i
CNC(=S)N1CCN(c2nc(-c3ccc(Cl)cc3)cs2)CC1,i,i,i,-4,-0.65,i
O=S(=O)(Nn1cnnc1)c1ccc(F)cc1,i,i,i,-8,-0.47,i
COc1ccccc1CCN=C(N)NS(=O)(=O)c1ccccc1F,i,i,i,-6,-1.1,i
